# Experiments:
# Ku70/80 = Ku70/80 (Homo sapiens, UniProt P12956+P13010); test: Electrophoretic mobility shift assay; type: binding
# In short: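 Purified Ku pre-incubated with varying concentrations of test compound, then added to 5′-[32P]-labeled 30-bp duplex DNA made by annealing a labeled strand to its complement. Incubated 30 min at 25°C, resolved on a 6% non-denaturing polyacrylamide gel, then phosphorimaged and quantified. Triplicate titrations, IC50 from fitted binding curves.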
# DNA-PK = DNA-PK (Homo sapiens, UniProt P12956+P13010); test: DNA-PK phosphoryl-transferase kinase assay with p53 peptide substrate; type: biochemical
# Chain of DNA-PK (P12956 whole entry): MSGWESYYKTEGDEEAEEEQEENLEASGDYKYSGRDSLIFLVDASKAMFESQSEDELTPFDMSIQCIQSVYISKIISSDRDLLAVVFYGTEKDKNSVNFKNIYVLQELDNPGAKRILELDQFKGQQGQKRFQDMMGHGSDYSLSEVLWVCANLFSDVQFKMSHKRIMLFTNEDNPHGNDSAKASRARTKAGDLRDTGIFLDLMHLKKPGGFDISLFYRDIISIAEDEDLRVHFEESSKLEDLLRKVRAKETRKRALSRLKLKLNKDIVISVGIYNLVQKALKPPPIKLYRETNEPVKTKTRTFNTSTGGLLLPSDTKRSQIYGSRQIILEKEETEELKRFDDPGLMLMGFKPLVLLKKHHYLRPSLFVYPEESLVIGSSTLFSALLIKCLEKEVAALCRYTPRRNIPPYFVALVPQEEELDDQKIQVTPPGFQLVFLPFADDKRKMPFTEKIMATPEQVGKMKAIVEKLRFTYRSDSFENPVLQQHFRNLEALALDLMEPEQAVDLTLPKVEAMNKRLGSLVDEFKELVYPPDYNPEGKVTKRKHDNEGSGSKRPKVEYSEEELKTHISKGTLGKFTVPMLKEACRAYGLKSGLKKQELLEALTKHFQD
# Chain of DNA-PK (P13010 whole entry): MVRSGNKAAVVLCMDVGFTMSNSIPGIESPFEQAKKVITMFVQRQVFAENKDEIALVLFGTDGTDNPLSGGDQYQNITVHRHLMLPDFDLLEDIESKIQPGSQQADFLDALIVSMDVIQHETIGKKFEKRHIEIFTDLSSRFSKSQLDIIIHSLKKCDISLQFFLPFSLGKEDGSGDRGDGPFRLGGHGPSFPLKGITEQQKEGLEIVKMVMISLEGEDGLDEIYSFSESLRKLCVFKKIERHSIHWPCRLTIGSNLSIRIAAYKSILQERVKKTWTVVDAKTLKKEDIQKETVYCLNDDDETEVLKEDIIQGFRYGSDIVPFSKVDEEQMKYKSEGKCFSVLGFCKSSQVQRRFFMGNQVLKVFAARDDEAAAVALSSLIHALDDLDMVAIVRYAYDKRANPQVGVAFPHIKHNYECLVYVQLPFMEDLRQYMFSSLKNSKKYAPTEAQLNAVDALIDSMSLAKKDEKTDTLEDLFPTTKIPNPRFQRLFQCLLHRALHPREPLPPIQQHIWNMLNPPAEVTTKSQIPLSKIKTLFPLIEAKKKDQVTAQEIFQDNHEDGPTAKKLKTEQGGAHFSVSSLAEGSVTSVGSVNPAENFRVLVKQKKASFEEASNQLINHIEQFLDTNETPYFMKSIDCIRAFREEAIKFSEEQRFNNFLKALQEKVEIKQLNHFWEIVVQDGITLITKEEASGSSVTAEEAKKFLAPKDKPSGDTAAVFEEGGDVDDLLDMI
# In short: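 DNA-PKcs purified from HeLa or HEK 293 cells and combined with Ku; test compound pre-incubated with the enzyme 15 min. Reaction started with ATP, unlabeled 30-bp duplex DNA and synthetic p53-based peptide. [32P] transfer run at 37°C for 15 min, stopped with 30% acetic acid, spotted on P81 filters and washed. Read by phosphorimaging. Triplicate titrations, IC50 from fitted binding curves.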
# [1] = test system: Ku80-wt mouse embryo fibroblasts (MEF); test: CCK-8 cell viability, wild type MEF; type: cell-based; conditions: 20 μM
# In short: (§1)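 Ku80-wt and Ku80-null MEFs in RPMI with 10% FBS, 5 × 10^3 per well, grown 24 h before treatment. Exposed 48 h in Opti-MEM to vehicle or 20 μM test compound, concurrently with indicated bleomycin concentrations (or compound alone), 1% DMSO constant. CCK-8 about 2 h, A450 read; percent viability relative to vehicle controls. Mean and SEM of triplicates.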
# [2] = test system: Ku80-null mouse embryo fibroblasts (MEF); test: CCK-8 cell viability, Ku80-null MEF; type: cell-based
# In short: as §1
# Solubility and stability = type: physicochemical
# Ku protein = Ku protein (Homo sapiens, UniProt P12956+P13010); test: Thermal-shift assay; type: binding
# Chain of Ku protein (P12956 whole entry): as the sequence (P12956 whole entry) above
# Chain of Ku protein (P13010 whole entry): as the sequence (P13010 whole entry) above
# In short: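 Purified Ku70/80 (baculovirus-infected Sf9 cells) mixed with DMSO vehicle or a fixed test-compound concentration, then split into aliquots. Aliquots heated 3 min at a range of temperatures, cooled to 4 °C and spun at 12,000 × g for 20 min. Soluble Ku70 detected by SDS-PAGE western blot with chemiluminescence. Band intensities normalised to the 40 °C point, fit to a 4-parameter sigmoid, giving T1/2.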
# γ-H2AX in H460 cells = test: Immunofluorescence of γ-H2AX after Bleomycin; type: cell-based; conditions: 20 μM, 10 μM Bleomycin 1 h
# In short: (§2)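 H460 cells on coverslips overnight, then 10 μM bleomycin for 1 h at 37 °C with 20 μM test compound, given concurrently or after 1 or 2 h preincubation; controls in 1% DMSO. Fixed in 4% PFA, permeabilised in 0.1% Triton, blocked. Stained with anti-p-DNA-PKcs S2056 and anti-γH2AX S139 (1:200, overnight 4 °C), plus DAPI. Fiji scored p-S2056 intensity and γH2AX foci over 200 cells; median, unpaired t-test.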
# [3] = test system: DNA-PKcs p-S2056 in H460 cells; test: Immunofluorescence of DNA-PKcs p-S2056 after Bleomycin; type: cell-based; conditions: 20 μM, concurrent or 1-2 h pre-incubation, 10 μM Bleomycin 1 h
# In short: as §2
# MELK kinase = MELK kinase (Homo sapiens, UniProt Q14680); test: Kinase screen; type: biochemical; conditions: 2.5 μM
# Chain of MELK kinase (Q14680 whole entry): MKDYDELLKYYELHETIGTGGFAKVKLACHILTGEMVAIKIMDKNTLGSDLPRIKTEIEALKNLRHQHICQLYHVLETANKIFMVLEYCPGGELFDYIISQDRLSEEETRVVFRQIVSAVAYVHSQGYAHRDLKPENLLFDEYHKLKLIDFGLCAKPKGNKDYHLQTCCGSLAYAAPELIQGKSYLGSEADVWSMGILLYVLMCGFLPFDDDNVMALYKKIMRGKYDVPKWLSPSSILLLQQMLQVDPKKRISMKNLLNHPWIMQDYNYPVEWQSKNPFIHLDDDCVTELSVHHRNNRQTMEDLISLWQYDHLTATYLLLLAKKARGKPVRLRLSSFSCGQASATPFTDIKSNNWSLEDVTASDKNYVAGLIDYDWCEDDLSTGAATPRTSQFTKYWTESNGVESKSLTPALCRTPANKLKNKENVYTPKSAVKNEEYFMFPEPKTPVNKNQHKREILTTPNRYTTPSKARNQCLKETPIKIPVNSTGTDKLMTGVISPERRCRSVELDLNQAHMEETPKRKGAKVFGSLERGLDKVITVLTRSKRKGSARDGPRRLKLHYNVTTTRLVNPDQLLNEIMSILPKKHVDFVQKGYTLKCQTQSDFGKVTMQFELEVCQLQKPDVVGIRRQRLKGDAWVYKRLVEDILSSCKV
# In short: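 Panel of 24 kinases, each with its own substrate, run in triplicate with or without 2.5 μM test compound using ADP-Glo. After ATP depletion, generated ADP was read by coupled luciferase luminescence. Percent activity remaining, or inhibition, calculated relative to DMSO vehicle controls.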
# H460 cells [4] = test: CRISPR/Cas9 HDR-mediated gene insertion at EMX1; type: cell-based; conditions: 20 μM
# In short: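 Donor carrying GFP and a puromycin-resistance gene, flanked by 800 bp homology arms to an EMX1 CRISPR cut site, co-transfected into H460 cells with EMX1 gRNA and Cas9 plasmids, with vehicle or 20 μM test compound. Junctional PCR on genomic DNA scored precise homologous integration among puromycin-resistant clones.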
# H460 cells [5] = test: CCK-8 cell viability with etoposide; type: cell-based; conditions: 20 μM, 48 h
# In short: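 H460 cells in RPMI with 10% FBS, plated at 5 × 10^3 per well and grown 24 h. Treated 48 h in Opti-MEM with 20 μM test compound or vehicle plus indicated etoposide concentrations, DMSO held at 1%. CCK-8 added for about 2 h, then A450 read; percent viability taken relative to vehicle-treated controls. Mean and SEM of triplicates.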
# Chain of Ku70/80 (P12956 whole entry): as the sequence (P12956 whole entry) above
# Chain of Ku70/80 (P13010 whole entry): as the sequence (P13010 whole entry) above
molecule,measurement,setting,value
"O=c1cc(N2CCOCC2)oc2c(-c3cccc4c3sc3ccccc34)cccc12 [NU7441, reference compound]",impact on Ku–DNA binding activity,Ku70/80,no impact
COc1cccc(NC(=O)c2cc(-c3ccc(/C=C4\C(=O)N(c5cccc(C(=O)O)c5)N=C4C)o3)ccc2Cl)c1 [compound 68],fold increase in Ku–DNA binding inhibitory activity,Ku70/80; on incorporation of 3-methoxyphenyl amide into X80,4 fold
same,IC50,DNA-PK,3120 ± 700 nM
same,"sensitivity to Bleomycin induced by compound, wild type cells",[1]; concurrent 48 h with Bleomycin,increased sensitivity
same,"reduction in survival, single agent",[1]; preliminary single agent experiments,< 10%
same,"sensitivity to Bleomycin induced by compound, Ku80-null cells","[2]; 20 μM, concurrent 48 h with Bleomycin",no significant increase in sensitivity
same,solubility compared to 5102 and 5135,Solubility and stability,significant increase in solubility
COc1cccc(NC(=O)c2cc(-c3ccc(CC4C(=O)N(c5cccc(C(=O)O)c5)N=C4C)o3)ccc2Cl)c1 (stereo not drawn) [compound 149],IC50,Ku70/80,3720 ± 1500 nM
same,IC50,DNA-PK,500 ± 30 nM
COc1cccc(NC(=O)c2cc(-c3ccc(CC4C(=O)N(c5cccc(-c6nnn[nH]6)c5)N=C4C)o3)ccc2Cl)c1 (stereo not drawn) [compound 245],IC50,Ku70/80,1990 ± 900 nM
same,shift in Tm of Ku,Ku protein; vs vehicle Tm of 50°C,6 °C
same,Tm of Ku,Ku protein; with compound,56 °C
same,IC50,DNA-PK,240 ± 15 nM
same,γ-H2AX (DDR),γ-H2AX in H460 cells,inhibition of the DDR
same,DNA-PKcs Ser 2056 phosphorylation in cells,[3],reduced Ser 2056 phosphorylation
same,inhibition of MELK kinase,MELK kinase,moderate inhibition
same,Insertion efficiency (%),H460 cells [4],80%
COc1cccc(NC(=O)c2cc(-c3ccc(CC4C(=O)N(c5cccc(C(=O)O)c5)N=C4C(F)(F)F)o3)ccc2Cl)c1 (stereo not drawn) [compound 322],IC50,Ku70/80,2660 ± 300 nM
same,IC50,DNA-PK,110 ± 20 nM
same,sensitization to etoposide,H460 cells [5],Sensitization to etoposide
Bleomycin [reference compound],increased sensitivity of Ku80-null cells compared to wt MEFs,"[2]; 48 h, CCK-8",~6 fold

# — PMC7672428 (Nucleic Acids Research, 2020)
